Test results taken from ChEMBL document CHEMBL1149681, “OSW-1 analogues: modification of the carbohydrate moiety” (Bioorg Med Chem Lett, 2007).
pIC50: −log10 of the molar value.

Experiments:
Type in all cases: functional, cell-based
NCI-H460 = experiment: Antitumor activity against human NCI-H460 cells by methylene blue staining method
Outline: (§1)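 Cells grown in RPMI1640 with 10% fetal bovine serum, seeded in 96-well plates and cultured overnight at 37 °C, 5% CO2 before serially diluted samples were added. After 3 days of culture, stained 30 min with 0.05% methylene blue in 10 mM Tris pH 8.5, washed with water, dye extracted with 3% HCl, OD660 read. Independent triplicates; IC50 from means. Cisplatin control included in each assay.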

MDA-MB-231 = experiment: Antitumor activity against human MDA-MB-231 cells by methylene blue staining method; outline: as §1
T47D = experiment: Antitumor activity against human T47D cells by methylene blue staining method; outline: as §1
A498 = experiment: Antitumor activity against human A498 cells by methylene blue staining method; outline: as §1
PC-3 = experiment: Antitumor activity against human PC3 cells by methylene blue staining method; outline: as §1
DLD-1 = experiment: Antitumor activity against human DLD1 cells by methylene blue staining method; outline: as §1
HCT-116 = experiment: Antitumor activity against human HCT116 cells by methylene blue staining method; outline: as §1
UO-31 = experiment: Antitumor activity against human UO31 cells by methylene blue staining method; outline: as §1

SMILES | pIC50 (NCI-H460) | pIC50 (MDA-MB-231) | pIC50 (T47D) | pIC50 (A498) | pIC50 (PC-3) | pIC50 (DLD-1) | pIC50 (HCT-116) | pIC50 (UO-31)
COc1ccc(C(=O)O[C@H]2[C@H](O[C@H]3[C@H](OC(C)=O)[C@@H](O[C@H]4C[C@H]5[C@@H]6CCc7cc(O)ccc7[C@H]6CC[C@]5(C)[C@@]4(O)[C@H](C)C(=O)CCC(C)C)OC[C@H]3O)OC[C@@H](O)[C@@H]2O)cc1 | 6.59 | 6.17 | 6.15 | 6.37 | 5.85 | 5.93 | – | –
COc1ccc(C(=O)O[C@@H]2CCO[C@H]2O[C@H]2[C@H](OC(C)=O)[C@@H](O[C@H]3C[C@H]4[C@@H]5CCc6cc(O)ccc6[C@H]5CC[C@]4(C)[C@@]3(O)[C@H](C)C(=O)CCC(C)C)OC[C@H]2O)cc1 | 5.24 | 4.74 | – | – | – | – | – | –
COc1ccc(C(=O)O[C@H]2[C@H](O[C@@H]3CCO[C@H](O[C@H]4C[C@H]5[C@@H]6CCc7cc(O)ccc7[C@H]6CC[C@]5(C)[C@@]4(O)[C@H](C)C(=O)CCC(C)C)[C@H]3OC(C)=O)OC[C@@H](O)[C@@H]2O)cc1 | 4.86 | 4.96 | – | – | – | – | – | –
COc1cccc2c1C(=O)c1c(O)c3c(c(O)c1C2=O)C[C@@](O)(C(=O)CO)C[C@@H]3O[C@H]1C[C@H](N)[C@H](O)[C@H](C)O1 [DOXORUBICIN] | 8.43 | 7.00 | 7.57 | 7.46 | 6.70 | 7.00 | 7.43 | 7.00

Continued by rising pIC50 (NCI-H460), values first:

pIC50 (NCI-H460) | pIC50 (MDA-MB-231) | pIC50 (T47D) | pIC50 (A498) | pIC50 (PC-3) | pIC50 (DLD-1) | pIC50 (HCT-116) | pIC50 (UO-31) | SMILES
5.00 | 5.16 | – | – | – | – | – | – | CC(=O)O[C@@H]1[C@@H](O[C@H]2C[C@H]3[C@@H]4CCc5cc(O)ccc5[C@H]4CC[C@]3(C)[C@@]2(O)[C@H](C)C(=O)CCC(C)C)OC[C@@H](O)[C@H]1O[C@@H]1OC[C@@H](O)[C@H](O)[C@H]1O
5.59 | 6.07 | 5.55 | 6.52 | 6.17 | 5.76 | 5.54 | 7.25 | COc1ccc(C(=O)O[C@H]2[C@H](O[C@H]3[C@H](OC(C)=O)[C@@H](O[C@H]4C[C@H]5[C@@H]6CCc7cc(O)ccc7[C@H]6CC[C@]5(C)[C@@]4(O)[C@H](C)C(=O)CCC(C)C)OC[C@H]3F)OC[C@@H](O)[C@@H]2O)cc1
